Broadly, the pIC50 is −log10 of the IC50, conventionally taken in molar units. The low end stands for a high IC50, the high end for a low IC50. Broadly, the IC50 is the midpoint of a concentration-inhibition curve. A lower IC50 goes with greater potency. A word on the EC30: it is the concentration at which the effect reaches the 30% level.

Assay [1] deals with T1, cGMP-dependent 3',5'-cyclic phosphodiesterase (Bos taurus, UniProt P14099).
T1 sequence (P14099 whole entry): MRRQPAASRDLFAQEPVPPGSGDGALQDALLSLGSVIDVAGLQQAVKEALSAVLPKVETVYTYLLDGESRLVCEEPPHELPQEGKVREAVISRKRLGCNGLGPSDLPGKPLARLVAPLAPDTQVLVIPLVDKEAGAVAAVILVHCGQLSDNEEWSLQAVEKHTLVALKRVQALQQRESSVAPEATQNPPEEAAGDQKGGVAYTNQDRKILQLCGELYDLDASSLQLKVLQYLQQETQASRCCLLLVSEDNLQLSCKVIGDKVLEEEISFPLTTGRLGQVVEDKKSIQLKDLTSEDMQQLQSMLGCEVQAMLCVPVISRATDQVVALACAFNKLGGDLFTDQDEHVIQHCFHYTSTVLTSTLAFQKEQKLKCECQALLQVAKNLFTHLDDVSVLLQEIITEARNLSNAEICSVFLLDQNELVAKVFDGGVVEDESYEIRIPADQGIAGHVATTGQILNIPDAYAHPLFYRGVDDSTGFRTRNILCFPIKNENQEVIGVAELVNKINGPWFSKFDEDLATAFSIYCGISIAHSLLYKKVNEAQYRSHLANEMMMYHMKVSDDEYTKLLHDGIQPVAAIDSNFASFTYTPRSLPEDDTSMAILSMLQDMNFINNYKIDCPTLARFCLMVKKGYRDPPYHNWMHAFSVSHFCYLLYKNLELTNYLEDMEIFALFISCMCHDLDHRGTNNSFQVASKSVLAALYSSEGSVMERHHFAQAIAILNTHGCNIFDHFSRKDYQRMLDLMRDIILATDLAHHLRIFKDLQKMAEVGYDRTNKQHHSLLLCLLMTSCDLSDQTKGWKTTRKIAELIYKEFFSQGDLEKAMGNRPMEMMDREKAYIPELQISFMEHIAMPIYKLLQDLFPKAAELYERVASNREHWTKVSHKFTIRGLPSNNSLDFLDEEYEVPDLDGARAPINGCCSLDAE
The assay can be described thus: Inhibition of bovine adrenal gland Phosphodiesterase 2 (PDE2). An outline of the steps: (§1)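 Boiled, then snake-venom nucleotidase for 30 min at 37 °C, methanol stop, Dowex separation, scintillation counting. IC50 from log concentration-inhibition curve (≥4 points), mean of ≥2 duplicate experiments.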

Assay [2] addresses cGMP-specific 3',5'-cyclic phosphodiesterase (Canis lupus familiaris, UniProt O77746). The assay can be described thus: Inhibitory activity against canine lung Phosphodiesterase 5 (PDE5). In short, it runs like this: as §1
The target in assay [3] is Phosphodiesterase 3 (Canis familiaris). Put plainly: Inhibitory activity against canine heart Phosphodiesterase 3 (PDE3).
In the next assay the target is Phosphodiesterase 1 (Rattus norvegicus, UniProt Q63421+Q9EPR9+Q01066). The assay can be described thus: Inhibitory activity against rat heart Phosphodiesterase 1(PDE1). In kind it is protein assay.
For assay [4], the target named is Phosphodiesterase 4 (Canis familiaris). The assay can be described thus: Inhibition of canine lung Phosphodiesterase 4 (PDE4).
A short description of assay [5]: Relaxant effect on isolated rabbit corpus cavernosum. In kind it is functional, tissue-based, Oryctolagus cuniculus. The settings on record: target entry is the homologue from another species.

pIC50: −log10 of the molar value.

With `CCCc1nn(C)c2c(=O)[nH]c(-c3cc(S(=O)(=O)N4CCN(C)CC4)ccc3OCC)nc12`, the pIC50 in assay [1] is less than 5.00.

`CNc1ccc(-n2c(C(=O)OC)c(-c3cc(OC)c(OC)c(OC)c3)c3cc(OC)c(OC)cc3c2=O)cc1` gave a pIC50 in assay [2] of less than 5.00. Further, the IC50 (in assay [3]; against Phosphodiesterase 1) was more than 10 µM in each case.

`COC(=O)c1c(-c2cc(OC)c(OC)c(OC)c2)c2cc(OC)c(OC)cc2c(=O)n1Cc1ccccc1` had a pIC50 in assay [2] of 6.42. Further, the IC50 was more than 10 µM in assay [3] and 3.1 µM on Phosphodiesterase 1.

The compound `COC(=O)c1c(-c2cc(OC)c(OC)c(OC)c2)c2cc(OC)c(OC)cc2c(=O)n1N1CCOCC1` gave a pIC50 in assay [2] of 7.59. Also, the IC50 (in assay [3]; at Phosphodiesterase 1) was more than 10 µM each time.

Compound `COC(=O)c1nc(O)c2cc(OC)c(OC)cc2c1-c1cc(OC)c(OC)c(OC)c1` showed a pIC50 in assay [2] of 6.05. Further, the IC50 (in assay [3]; against Phosphodiesterase 1) was more than 10 µM each time.

For the compound `COC(=O)c1c(-c2cc(OC)c(O)c(OC)c2)c2ccc(OCc3ccccn3)cc2c(=O)n1-c1ccc(N)cc1`, the pIC50 in assay [2] was 7.85. Also, the IC50 in assay [3] is more than 10 µM; against Phosphodiesterase 1 it was 2.6 µM.

In assay [2], `COC(=O)c1c(-c2cc(OC)c(OC)c(OC)c2)c2cc(OC)c(OC)cc2c(=O)n1C1CCCC1` showed a pIC50 of 6.24. Also, the IC50 (in assay [3]; against Phosphodiesterase 1) was more than 10 µM in each case.

As to `COC(=O)c1c(-c2cc(OC)c(Br)c(OC)c2)c2ccc(OCc3ccccn3)cc2c(=O)n1-c1ccc(N)cc1.Cl.Cl`, the results for the IC50 (in assay [4]; in assay [3]; on Phosphodiesterase 1) were 0.75 µM, 8.4 µM and 0.46 µM, respectively. For the same compound, the negative-log IC50 (pIC50) in assay [2] is 9.66; in assay [1], 5.55. The compound further yielded an EC30 in assay [5] of 0.044 µM.

On to `COC(=O)c1c(-c2cc(OC)c(OC)c(OC)c2)c2cc(OC)ccc2c(=O)n1-c1ccc(N)cc1.Cl`, for which the pIC50 in assay [2] is 7.01. In addition, the concentration for half-maximal inhibition (IC50) was more than 10 µM in assay [3] and 3.9 µM at Phosphodiesterase 1.

In assay [2], `COc1cc(-c2c(C(=O)N(C)C)n(-c3ccc(N)cc3)c(=O)c3cc(OCc4ccccn4)ccc23)cc(OC)c1OC.Cl.Cl` gave a pIC50 of 5.68. In addition, the IC50 (in assay [3]; against Phosphodiesterase 1) was more than 10 µM each time.

Take `COC(=O)c1c(-c2cc(OC)c(OC)c(OC)c2)c2cc(OC)c(OC)cc2c(=O)n1-c1cccc(N)c1.Cl`: in assay [2], the pIC50 was 6.60. For the same compound, the 50% inhibitory concentration (IC50) (in assay [3]; at Phosphodiesterase 1) was more than 10 µM in each case.

Consider `COC(=O)c1c(-c2cc(OC)c(OC)c(OC)c2)c2cc(OC)c(OC)cc2c(=O)n1-c1ccc(N(C)C)cc1.Cl`, for which, in assay [2], the pIC50 was less than 5.00. The IC50 (in assay [3]; at Phosphodiesterase 1) was more than 10 µM throughout.

Consider `COC(=O)c1c(-c2cc(OC)c(OC)c(OC)c2)c2ccc(OCc3ccccc3)cc2c(=O)n1-c1ccc(N)cc1.Cl`, for which the IC50 is 6.1 µM in assay [4], more than 10 µM in assay [3] and 2.1 µM on Phosphodiesterase 1. Besides, the pIC50 in assay [2] is 8.92; in assay [1], less than 5.00. Further, the EC30 in assay [5] was 0.13 µM.

Turning to `COC(=O)c1c(-c2cc(OC)c(C)c(OC)c2)c2ccc(OCc3ccccn3)cc2c(=O)n1-c1ccc(N)cc1.Cl.Cl`, the IC50 was 1.7 µM in assay [4], more than 10 µM in assay [3] and 1.1 µM against Phosphodiesterase 1. The pIC50 in assay [2] was 9.41; in assay [1] it was 5.46. Also, the EC30 in assay [5] was determined as 0.037 µM.

`CCOC(=O)c1c(-c2cc(OC)c(OC)c(OC)c2)c2ccc(OCc3ccccn3)cc2c(=O)n1-c1ccc(N)cc1.Cl.Cl` showed a negative logarithm of the IC50 (pIC50) in assay [2] of 7.74. The results for the IC50 (in assay [3]; against Phosphodiesterase 1) were more than 10 µM and 0.55 µM, respectively.

The compound `COC(=O)c1c(-c2cc(O)c(OC)c(OC)c2)c2ccc(OCc3ccccn3)cc2c(=O)n1-c1ccc(N)cc1.Cl.Cl` had a pIC50 in assay [2] of 8.07. The IC50 against Phosphodiesterase 1 was more than 10 µM.

The compound `COc1cc(-c2c(C(N)=O)n(-c3ccc(N)cc3)c(=O)c3cc(OCc4ccccn4)ccc23)cc(OC)c1OC.Cl.Cl` showed a pIC50 in assay [2] of 6.31. The IC50 (in assay [3]; against Phosphodiesterase 1) was more than 10 µM each time.

With `COC(=O)c1c(-c2cc(OC)c(OC)c(OC)c2)c2ccc(OC)cc2c(=O)n1-c1ccc(N)cc1.Cl`, the pIC50 in assay [2] was 7.70. In addition, the IC50 in assay [3] was more than 10 µM; at Phosphodiesterase 1, 1 µM.

The compound `COc1cc(-c2c(C(=O)O)n(-c3ccc(N)cc3)c(=O)c3cc(OCc4ccccn4)ccc23)cc(OC)c1OC.Cl.Cl` gave a pIC50 in assay [2] of 5.72. For the same compound, the IC50 (in assay [3]; at Phosphodiesterase 1) was more than 10 µM throughout.

For the compound `COC(=O)c1c(-c2cc(OC)c(OC)c(OC)c2)c2ccc(OCc3cccnc3)cc2c(=O)n1-c1ccc(N)cc1.Cl.Cl`, the IC50 in assay [4] was 3.6 µM; in assay [3], more than 10 µM; against Phosphodiesterase 1 it was 3.9 µM. Also, the results for the pIC50 in assay [2] and in assay [1] were 8.96 and less than 5.00, respectively. This compound showed an EC30 in assay [5] of 0.0095 µM.

Take `COC(=O)c1c(-c2cc(OC)c(OC)c(OC)c2)c2cc(OC)c(OC)cc2c(=O)n1-c1ccc(N)cc1.Cl`: in assay [2], the pIC50 is 7.68. For the same compound, the values for the IC50 (in assay [3]; at Phosphodiesterase 1) were 4.4 µM and more than 10 µM, respectively.

Take `CCOc1cc2c(-c3cc(OC)c(OC)c(OC)c3)c(C(=O)OC)n(-c3ccc(N)cc3)c(=O)c2cc1OCC.Cl`: the pIC50 in assay [2] was 7.57. In addition, the half-maximal inhibitory concentration (IC50) (in assay [3]; at Phosphodiesterase 1) was more than 10 µM each time.

Consider `CNC(=O)c1c(-c2cc(OC)c(OC)c(OC)c2)c2ccc(OCc3ccccn3)cc2c(=O)n1-c1ccc(N)cc1.Cl.Cl`, for which the pIC50 in assay [2] is 6.66. Besides, the IC50 (in assay [3]; at Phosphodiesterase 1) was more than 10 µM in each case.

As to `COC(=O)c1c(-c2cc(OC)c(OC)c(OC)c2)c2ccc(OCc3ccccn3)cc2c(=O)n1-c1ccc(N)cc1.Cl.Cl`, the pIC50 is 9.00 in assay [2] and less than 5.00 in assay [1]. This compound also displayed an IC50 against Phosphodiesterase 1 of 1.3 µM. In assay [5], this compound returned an EC30 of 0.0079 µM.

Compound `COC(=O)c1c(-c2cc(OC)c(OC)c(OC)c2)c2cc(OC)c(OC)cc2c(=O)n1-c1ccccc1` gave a pIC50 in assay [2] of 7.52. In addition, the IC50 (in assay [3]; on Phosphodiesterase 1) was more than 10 µM each time.

Compound `COC(=O)c1c(-c2cc(OC)c(OC)c(OC)c2)c2cc(OC)c(OC)cc2c(=O)n1-c1ccc(Cl)cc1` showed a negative logarithm of the IC50 (pIC50) in assay [2] of 6.77. Besides, the IC50 (in assay [3]; against Phosphodiesterase 1) was more than 10 µM throughout.

Turning to `COC(=O)c1c(-c2cc(OC)c(OC)c(OC)c2)c2cc(OC)c(OC)cc2c(=O)n1-c1ccc(OC)cc1`, the pIC50 in assay [2] was less than 5.00. The compound also yielded an IC50 against Phosphodiesterase 1 of more than 10 µM.

In turn, `COC(=O)c1c(-c2cc(OC)c(OC)c(OC)c2)c2cc(OC)c(OC)cc2c(=O)n1-c1ccc(O)cc1` gave a pIC50 in assay [2] of 6.96. In addition, the half-inhibitory concentration (IC50) (in assay [3]; against Phosphodiesterase 1) was more than 10 µM in each case.

For `COC(=O)c1c(-c2cc(OC)c(OC)c(OC)c2)c2cc(OC)c(OC)cc2c(=O)n1C`, the pIC50 in assay [2] is 6.64. Moreover, the IC50 in assay [3] is 8.5 µM; at Phosphodiesterase 1 it was 2.1 µM.

For `COC(=O)c1c(-c2cc(OC)c(OC)c(OC)c2)c2cc(OC)c(OC)cc2c(=O)n1C1CCCCC1`, the pIC50 in assay [2] was 6.64. The IC50 (in assay [3]; against Phosphodiesterase 1) was more than 10 µM throughout.

`COC(=O)c1c(-c2cc(OC)c(OC)c(OC)c2)c2cc(OC)c(OC)cc2c(=O)n1-c1ccc(NC(C)=O)cc1` gave a pIC50 in assay [2] of less than 5.00. The IC50 (in assay [3]; against Phosphodiesterase 1) was more than 10 µM in each case.

`COC(=O)c1c(-c2cc(OC)c(OC)c(OC)c2)c2ccc(OCCc3ccccn3)cc2c(=O)n1-c1ccc(N)cc1`: the pIC50 in assay [2] is 8.30. Besides, the IC50 (in assay [3]; at Phosphodiesterase 1) was more than 10 µM each time.

On to `COC(=O)c1c(-c2cc(OC)c(OC)c(OC)c2)c2cc(OC)c(OC)cc2c(=O)n1N1CCCCC1`, for which, in assay [2], the pIC50 is 7.27. Further, the IC50 (in assay [3]; on Phosphodiesterase 1) was more than 10 µM each time.

(Values after ChEMBL document CHEMBL1134770, “Novel, potent, and selective phosphodiesterase 5 inhibitors: synthesis and biological activities of a series of 4-aryl-1-isoquinolinone derivatives” (J Med Chem, 2001).)
